Converted amounts (≈) assume the structure as drawn. The source made the active and inactive calls. The calls are words filed in the database; no cut-off is given here.

Data set [1] in a line: Inhibition of ATP synthase in Mycobacterium smegmatis inverted membrane vesicles using NADH as substrate incubated for 60 mins by luciferin-luciferase reaction based bioluminescence assay. Also on record: species or system Mycolicibacterium smegmatis. In short, it runs like this:
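ATP made by oxidative phosphorylation in M. smegmatis inverted membrane vesicles (IMVs), driven by NADH with ADP and Pi as ATP synthase substrates. ATP was read by luminescence. IC50 was taken from dose-response testing.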

The subject of data set [2] is Mycobacterium tuberculosis. Put plainly: Antimycobacterial activity against Mycobacterium tuberculosis H37Rv by turbidometric method. Format: functional. In short, it runs like this:
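MIC taken as the minimum concentration inhibiting M. tuberculosis growth by 80%.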

For data set [3], the system named is Mycolicibacterium smegmatis. Briefly: Inhibition of cytochrome c oxidase in Mycobacterium smegmatis inverted membrane vesicles lacking cytochrome-bd complex assessed as reduction of oxygen consumption treated between 250 to 450 secs post NADH addition.
The test system of data set [4] is Mycolicibacterium smegmatis. Put plainly: Inhibition of oxygen consumption in Mycobacterium smegmatis inverted membrane vesicles lacking cytochrome bc1 complex treated between 250 to 450 secs post NADH addition. Format: functional.
The nature of data set [5]: Selectivity index, ratio of IC50 for human THP1 cells to MIC for Mycobacterium tuberculosis H37Rv. The note with it: read-out: Selectivity Index. The data set is classed as toxicity. In short, it runs like this:
(§1)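 Cytotoxicity index is MMIC divided by M. tuberculosis MIC. MMIC is the minimum concentration inhibiting A549 or THP1 proliferation by 50%. MIC is the concentration giving 80% growth inhibition.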

The nature of data set [6]: Selectivity index, ratio of IC50 for human A549 cells to MIC for Mycobacterium tuberculosis H37Rv. Format: toxicity. The note with it: read-out: Selectivity Index. In short, it runs like this: as §1
The nature of data set [7]: Lipophilicity, log D of compound. The following applies: octanol/water. The data set is classed as physicochemical.
Data set [8] relates to Mycobacterium tuberculosis. Put plainly: Antimycobacterial activity against Mycobacterium tuberculosis H37Rv infected in BALB/c mouse assessed as bacterial growth inhibition at 100 to 200 mg/kg, po qd administered […] for 2 weeks. Format: functional, organism-based.
Data set [9] deals with Plasma. Briefly: Ratio of free plasma concentration in BALB/c mouse infected with Mycobacterium tuberculosis H37Rv in absence of pan CYP inhibitor ABT to presence of pan CYP inhibitor ABT. Format: ADME.
The next data set concerns Mus musculus. Briefly: Time required for free plasma concentration to maintain above in vitro MIC for Mycobacterium tuberculosis H37Rv in BALB/c mouse infected with Mycobacterium tuberculosis H37Rv at 100 mg/kg, po in presence of pan CYP inhibitor ABT.
Data set [10] concerns Mycobacterium tuberculosis. Put plainly: Bactericidal activity against Mycobacterium tuberculosis H37Rv. The data set is classed as functional.
For data set [11], the system named is Mycolicibacterium smegmatis. Briefly: Selectivity ratio of IC50 for NDH2 in Mycobacterium smegmatis inverted membrane vesicles using NADH as substrate to IC50 for SDH in Mycobacterium smegmatis inverted membrane vesicles using succinate as substrate.
The subject of data set [12] is Mycolicibacterium smegmatis. Put plainly: Selectivity ratio of IC50 for NADH dependent ATP synthesis in Mycobacterium smegmatis inverted membrane vesicles lacking cytochrome-bc1 complex to IC50 for cytochrome c oxidase in Mycobacterium smegmatis inverted membrane vesicles assessed as decrease in NADH dependent ATP synthesis.
In data set [13] the test system is Plasma. Briefly: Drug uptake in BALB/c mouse plasma at 100 mg/kg, po in presence of pan CYP inhibitor ABT by LC-MS/MS method. The data set is classed as ADME, organism-based. The following applies: in vivo.

Molecule `Cc1ccc2nc(-c3ccc(F)cc3)c(OCCNCc3ccc(C)c(F)c3)n2c1` registered an IC50 in [1] of 70 nM. Moreover, in data set [2], the MIC80 was found to be 0.6 µM (≈ 0.244 µg/mL).

As to `Cc1ccc2nc(-c3ccc(F)cc3)c(OCCCN3CCN(c4ccccc4)CC3)n2c1`, the IC50 in data set [1] was found to be 50 nM. Also, the MIC80 in data set [2] was under 0.8 µM.

Take `CC(Nc1c(-c2ccc(N3CCOCC3)cc2)c(=O)c1=O)c1ccccn1` (configuration not stated): in [1], the IC50 was over 25000 nM. Besides, the MIC80 in data set [2] was over 100 µM.

For `Fc1ccc(OCCOc2c(-c3ccccc3)nc3ccc(Cl)cn23)cc1`, in data set [1], the IC50 amounted to 40 nM. Moreover, the MIC80 in data set [2] is under 1 µM. The inhibition entry in [3] was “Active”. Also, the inhibition result in data set [4] was “inactive”.

Turning to `Cc1ccc2nc(-c3ccccc3)c(OCCCN3CCN(C)CC3)n2c1`, the IC50 in data set [1] is 6400 nM. Moreover, in data set [2], the MIC80 was over 200 µM.

On to `Cc1ccc2nc(-c3ccc(F)cc3)c(OCCCOc3cncc(F)c3)n2c1`, for which, in [1], the midpoint of inhibition, the IC50, lay at 60 nM. Also, in data set [2], the MIC80 is under 0.6 µM.

For the molecule `Cc1ccc2nc(-c3ccccc3)c(OCCOc3ccc(F)cc3)n2c1`, 50 nM corresponded to half-maximal inhibition in data set [1] (IC50). In data set [2], this molecule gave an MIC80 of under 1 µM. Moreover, the inhibition entry in data set [3] was “Active”. Besides, in [4], the inhibition entry was “inactive”.

Molecule `Cc1ccc2nc(-c3ccc(F)cc3)c(OCCNS(=O)(=O)c3ccc(F)c(Cl)c3)n2c1` returned an IC50 in data set [1] of 400 nM. The MIC80 in [2] was found to be 3.1 µM (≈ 1.48 µg/mL).

Turning to `Cc1ccc2nc(-c3ccc(F)cc3)c(OCCCOc3ccc(C)nc3C)n2c1`, it took 90 nM to reach half-maximal inhibition in [1] (IC50). Besides, in [2], the MIC80 is 6.3 µM (≈ 2.55 µg/mL).

The molecule `COCCCOc1c(-c2ccccc2)nc2ccccn12` gave an IC50 in data set [1] of 18900 nM. This molecule registered an MIC80 in data set [2] of over 15 µM.

`Clc1ccc2nc(-c3ccccc3)c(OCCN3CCOCC3)n2c1` returned an IC50 in [1] of 36100 nM. Further, in [2], the MIC80 was over 200 µM. Also, the Selectivity ratio in data set [5] and in data set [6] was 0.5 in each case. The logD in data set [7] came out at 3.3.

`Cc1ccc2nc(-c3ccc(F)cc3)c(OCCOc3ccc(F)cc3)n2c1`: in data set [1], inhibition was half-maximal at 20 nM (IC50). Also, the MIC80 in [2] worked out at 3.1 µM (≈ 1.18 µg/mL). Moreover, the inhibition result in data set [3] was “Active”. Further, the inhibition entry in data set [4] was “inactive”.

In turn, `O=c1c(NCc2ccccc2)c(-c2ccc(N3CCOCC3)cc2)c1=O` had an IC50 in [1] of over 100000 nM. This molecule also displayed an MIC80 in data set [2] of over 100 µM.

For the molecule `Cc1cnc(CNc2c(-c3ccc(C(F)(F)F)cc3)c(=O)c2=O)cn1`, the IC50 in [1] turned out to be 8400 nM. Further, the MIC80 in data set [2] was found to be 50 µM (≈ 17.4 µg/mL).

In the case of `O=c1c(NCc2ccc(-c3ccccc3)cn2)c(-c2ccc(N3CCOCC3)cc2)c1=O`, the IC50 in data set [1] was 9500 nM. In [2], this molecule came in with an MIC80 of over 100 µM.

On to `N#Cc1ccc2nc(-c3ccccc3)c(OCCCOc3ccccc3)n2c1`, for which the IC50 in data set [1] is over 100000 nM. In addition, the MIC80 in [2] was over 250 µM.

Take `Cc1ccc2nc(-c3ccc(F)cc3)c(OCCCOc3cccnc3)n2c1`: the IC50 in [1] worked out at 160 nM. For the same molecule, the MIC80 in data set [2] was under 0.9 µM.

In [1], `O=c1c(NCc2ccccn2)c(-c2ccc(N3CCOCC3)cc2)c1=O` yielded an IC50 of 30 nM. Moreover, the MIC80 in [2] lay in the range of 0.5 to 0.8 µM (≈ 0.175 to 0.28 µg/mL). Moreover, the “growth inhibition (GI)” value in [8] is “Active”. Further, the Ratio in the data set on Plasma [9] was found to be 300. In the data set on Mus musculus, the Time came out at 15 h.

In [1], `Clc1ccc2nc(-c3ccccc3)c(OCCCOc3ccccc3)n2c1` returned an IC50 of under 20 nM. The same molecule had an MIC80 in data set [2] of under 0.5 µM. This molecule also yielded an MBC in data set [10] of over 100 µM.

`Cc1ccc2nc(-c3ccc(F)cc3)c(OCCCNS(=O)(=O)c3ccc(F)cc3)n2c1` yielded an IC50 in data set [1] of 700 nM. The same molecule returned an MIC80 in data set [2] of 1.6 µM (≈ 0.732 µg/mL).

As to `Cc1ccc2nc(-c3ccc(F)cc3)c(OCCCNc3ccc(F)c(C)n3)n2c1`, in data set [1], the IC50 was 60 nM. For the same molecule, in data set [2], the MIC80 is under 0.5 µM. In [10], this molecule returned an MBC of over 100 µM.

Consider `Fc1ccc(OCCOc2c(-c3ccccc3)nc3ccccn23)cc1`, for which, in [1], the IC50 worked out at 80 nM. The same molecule had an MIC80 in [2] of under 0.8 µM.

In data set [1], `O=c1c(NCc2ccccn2)c(-c2ccc(C(F)(F)F)cc2)c1=O` gave an IC50 of 300 nM. This molecule also had an MIC80 in data set [2] of 6.2 µM (≈ 2.06 µg/mL).

Turning to `Cc1ccc2nc(-c3ccc(F)cc3)c(OCCCOc3ccc(C)nc3)n2c1`, the IC50 in [1] was under 20 nM. In data set [2], the MIC80 is under 0.8 µM.

`Cc1ccc2nc(-c3ccc(F)cc3)c(OCCNC(=O)c3ccc(C)nc3)n2c1` had an IC50 in data set [1] of 7200 nM. For the same molecule, the MIC80 in data set [2] is over 200 µM.

Take `Cc1ccc2nc(-c3ccc(F)cc3)c(OCCCOc3cncnc3)n2c1`: 5600 nM corresponded to half-maximal inhibition in [1] (IC50). In [2], this molecule returned an MIC80 of 6.9 µM (≈ 2.61 µg/mL). The inhibition result in [3] is “Active”. The inhibition result in data set [4] was “inactive”.

Molecule `COc1ncc(NCCCOc2c(-c3ccc(F)cc3)nc3ccc(C)cn23)cc1C` gave a half-maximal inhibitory concentration (IC50) in data set [1] of 80 nM. Besides, in data set [2], the MIC80 was under 0.8 µM.

For `N#Cc1ccc(-c2c(NCc3ccccn3)c(=O)c2=O)cc1`, the IC50 in data set [1] was 66600 nM. The MIC80 in data set [2] was found to be 100 µM (≈ 28.9 µg/mL).

Take `O=c1c(NCc2cnccn2)c(-c2ccc(N3CCOCC3)cc2)c1=O`: the IC50 in data set [1] was found to be 770 nM. The molecule also yielded an MIC80 in data set [2] of 3.12 to 12.5 µM (≈ 1.09 to 4.38 µg/mL).

As for `Cc1ccc2nc(-c3ccccc3)c(OCCCOc3ccccc3)n2c1`, the IC50 in data set [1] was determined as 30 nM. In data set [2], the MIC80 was under 0.5 µM. In data set [3], the inhibition result was “Active”. Moreover, in data set [4], the inhibition entry is “inactive”.

In data set [2], `NNC(=O)c1ccncc1` [ISONIAZID] came in with an MIC80 of 0.02 µM (≈ 0.00274 µg/mL).

For `Cc1ccc2nc(-c3ccc(F)cc3)c(OCCCNc3cnc(C)c(Br)c3)n2c1`, in data set [1], inhibition was half-maximal at 210 nM (IC50). The same molecule showed an MIC80 in [2] of 0.8 µM (≈ 0.375 µg/mL).

In the case of `COc1nc2ccc(Br)cc2cc1[C@@H](c1ccccc1)[C@@](O)(CCN(C)C)c1cccc2ccccc12`, the figures for the Ratio IC50 in data set [11] and in [12] were 1.5 and 2, respectively. For the same molecule, the inhibition entry in [3] and in data set [4] was “inactive” throughout.

In the case of `Cc1ccc2nc(-c3ccc(F)cc3)c(OCCCNc3ccc(F)c(C)c3)n2c1`, the IC50 in data set [1] came out at 5 nM. The MIC80 in data set [2] amounted to 0.03 µM (≈ 0.0122 µg/mL). Also, in the data set on Plasma [13], the Drug uptake result is on record as “Active”. The same molecule registered an MBC in data set [10] of over 100 µM.

Take `c1ccc(OCCCOc2c(-c3ccccc3)nc3ccccn23)cc1`: in [1], the IC50 was 130 nM. For the same molecule, in [2], the MIC80 stood at 1.6 µM (≈ 0.551 µg/mL).

For the molecule `CO[C@H]1/C=C/O[C@@]2(C)Oc3c(C)c(O)c4c(O)c(c(/C=N/N5CCN(C)CC5)c(O)c4c3C2=O)NC(=O)/C(C)=C\C=C\[C@H](C)[C@H](O)[C@@H](C)[C@@H](O)[C@@H](C)[C@H](OC(C)=O)[C@@H]1C` [RIFAMPIN], the MIC80 in [2] came out at 0.004 µM (≈ 0.00329 µg/mL).

These data come from ChEMBL document CHEMBL4052589, “Discovery of Imidazo[1,2-a]pyridine Ethers and Squaramides as Selective and Potent Inhibitors of Mycobacterial Adenosine Triphosphate (ATP) Synthesis” (J Med Chem, 2017).
